Assay results published in ChEMBL document CHEMBL1144815, “Diphenidol-related diamines as novel muscarinic M4 receptor antagonists” (Bioorg Med Chem Lett, 2008).
Where a name gives a salt, the structure may show the parent alone. Calls of active or inactive are those of the source. The rule behind the calls is not given here.

Key:
[1] = target: T1, Muscarinic acetylcholine receptor M4 (Homo sapiens, UniProt P08173); test: Displacement of [3H]N-methylscopolamine from human muscarinic M4 receptor expressed in CHO-K1 cells; type: cell-based
T1 sequence (P08173 whole entry): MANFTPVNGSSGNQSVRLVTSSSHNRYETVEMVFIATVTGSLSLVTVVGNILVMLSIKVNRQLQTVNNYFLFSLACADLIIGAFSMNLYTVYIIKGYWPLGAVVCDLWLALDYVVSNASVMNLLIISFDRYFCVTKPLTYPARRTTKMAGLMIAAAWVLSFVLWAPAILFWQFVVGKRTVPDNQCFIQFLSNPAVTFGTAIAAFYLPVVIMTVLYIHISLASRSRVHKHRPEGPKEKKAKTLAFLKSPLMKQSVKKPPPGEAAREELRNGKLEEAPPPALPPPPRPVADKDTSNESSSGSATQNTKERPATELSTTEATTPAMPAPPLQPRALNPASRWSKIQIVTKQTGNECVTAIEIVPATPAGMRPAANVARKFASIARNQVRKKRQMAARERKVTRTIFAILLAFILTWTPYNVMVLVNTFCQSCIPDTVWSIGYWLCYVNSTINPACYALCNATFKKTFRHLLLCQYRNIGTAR
How it was run: (§1)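 Binding was measured in CHO-K1 stable transfectants expressing the human receptor subtype. Labelled ligand was [³H]-N-methylscopolamine chloride. Values are the mean of three experiments performed in triplicate.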

[2] = target: T2, Muscarinic acetylcholine receptor M5 (Homo sapiens, UniProt P08912); test: Displacement of [3H]N-methylscopolamine from human muscarinic M5 receptor expressed in CHO-K1 cells; type: cell-based; how it was run: as §1
T2 sequence (P08912 whole entry): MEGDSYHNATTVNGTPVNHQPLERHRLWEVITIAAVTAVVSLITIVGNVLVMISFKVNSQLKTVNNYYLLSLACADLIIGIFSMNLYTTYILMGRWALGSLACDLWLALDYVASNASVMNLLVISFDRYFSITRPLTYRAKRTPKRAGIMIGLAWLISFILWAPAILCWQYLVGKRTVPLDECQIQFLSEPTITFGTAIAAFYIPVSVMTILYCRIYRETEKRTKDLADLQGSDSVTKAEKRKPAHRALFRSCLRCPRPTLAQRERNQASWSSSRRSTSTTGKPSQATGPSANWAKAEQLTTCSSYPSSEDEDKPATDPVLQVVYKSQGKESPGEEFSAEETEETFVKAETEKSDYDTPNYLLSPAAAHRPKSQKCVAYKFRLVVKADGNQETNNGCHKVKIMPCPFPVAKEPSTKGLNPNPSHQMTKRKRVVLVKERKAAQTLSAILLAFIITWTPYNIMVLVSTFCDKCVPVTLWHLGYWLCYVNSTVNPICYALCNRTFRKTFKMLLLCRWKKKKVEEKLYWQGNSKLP

[3] = target: T3, Muscarinic acetylcholine receptor M2 (Homo sapiens, UniProt P08172); test: Displacement of [3H]N-methylscopolamine from human muscarinic M2 receptor expressed in CHO-K1 cells; type: cell-based; how it was run: as §1
T3 sequence (P08172 whole entry): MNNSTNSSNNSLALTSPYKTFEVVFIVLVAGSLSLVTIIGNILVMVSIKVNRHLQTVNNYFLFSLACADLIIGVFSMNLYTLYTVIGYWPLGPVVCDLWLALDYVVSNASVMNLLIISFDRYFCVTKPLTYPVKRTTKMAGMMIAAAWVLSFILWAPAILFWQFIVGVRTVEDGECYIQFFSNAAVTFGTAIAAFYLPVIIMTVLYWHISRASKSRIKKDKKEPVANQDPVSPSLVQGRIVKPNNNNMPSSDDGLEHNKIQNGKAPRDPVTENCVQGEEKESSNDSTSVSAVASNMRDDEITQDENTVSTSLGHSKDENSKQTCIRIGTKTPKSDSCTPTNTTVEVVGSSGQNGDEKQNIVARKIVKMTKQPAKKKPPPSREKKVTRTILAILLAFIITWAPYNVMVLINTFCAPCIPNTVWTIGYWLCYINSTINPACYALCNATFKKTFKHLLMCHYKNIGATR

[4] = target: T4, Muscarinic acetylcholine receptor M1 (Homo sapiens) (UniProt P11229); test: Antagonist activity at human muscarinic M1 receptor expressed in CHO cells assessed as inhibition of basal Eu-GTP binding; type: cell-based
T4 sequence (whole entry): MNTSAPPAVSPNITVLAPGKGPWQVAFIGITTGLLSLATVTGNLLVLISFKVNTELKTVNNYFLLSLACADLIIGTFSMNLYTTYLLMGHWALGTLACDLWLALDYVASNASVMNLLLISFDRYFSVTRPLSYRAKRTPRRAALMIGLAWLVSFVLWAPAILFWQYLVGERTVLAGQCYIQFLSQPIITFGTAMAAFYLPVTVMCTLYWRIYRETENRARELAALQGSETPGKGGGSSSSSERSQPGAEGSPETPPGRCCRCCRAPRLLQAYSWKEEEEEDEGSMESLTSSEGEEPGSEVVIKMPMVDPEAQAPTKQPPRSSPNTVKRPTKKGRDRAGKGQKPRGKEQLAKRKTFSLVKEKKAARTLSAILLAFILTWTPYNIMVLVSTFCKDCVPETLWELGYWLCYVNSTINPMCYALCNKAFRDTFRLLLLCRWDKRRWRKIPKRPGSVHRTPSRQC

[5] = target: T1, Muscarinic acetylcholine receptor M4; test: Antagonist activity at human muscarinic M4 receptor expressed in CHO cells assessed as blockade of carbachol-induced inhibition of forskolin-stimulated cAMP accumulation; type: functional, cell-based
[6] = target: T5, Muscarinic acetylcholine receptor M2 (Homo sapiens) (UniProt P08172); test: Antagonist activity at human muscarinic M2 receptor expressed in CHO cells assessed as inhibition of carbachol-induced Eu-GTP binding; type: cell-based
T5 sequence (whole entry): T3 sequence (P08172 whole entry)
How it was run: (§2)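 Membranes from CHO-K1 cells stably expressing the human receptor subtype. Agonist was carbachol, and the read-out was carbachol-stimulated binding of the non-hydrolysable analogue Eu-GTP to Gα subunits. pKb was estimated functionally by concentration-ratio analysis. Values are the mean of three experiments run in triplicate.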

[7] = target: T5, Muscarinic acetylcholine receptor M2 (Homo sapiens); test: Antagonist activity at human muscarinic M2 receptor expressed in CHO cells assessed as inhibition of basal Eu-GTP binding; type: cell-based
[8] = target: T6, Muscarinic acetylcholine receptor M3 (Homo sapiens, UniProt P20309); test: Displacement of [3H]N-methylscopolamine from human muscarinic M3 receptor expressed in CHO-K1 cells; type: cell-based
Target sequence in this assay (P20309 whole entry): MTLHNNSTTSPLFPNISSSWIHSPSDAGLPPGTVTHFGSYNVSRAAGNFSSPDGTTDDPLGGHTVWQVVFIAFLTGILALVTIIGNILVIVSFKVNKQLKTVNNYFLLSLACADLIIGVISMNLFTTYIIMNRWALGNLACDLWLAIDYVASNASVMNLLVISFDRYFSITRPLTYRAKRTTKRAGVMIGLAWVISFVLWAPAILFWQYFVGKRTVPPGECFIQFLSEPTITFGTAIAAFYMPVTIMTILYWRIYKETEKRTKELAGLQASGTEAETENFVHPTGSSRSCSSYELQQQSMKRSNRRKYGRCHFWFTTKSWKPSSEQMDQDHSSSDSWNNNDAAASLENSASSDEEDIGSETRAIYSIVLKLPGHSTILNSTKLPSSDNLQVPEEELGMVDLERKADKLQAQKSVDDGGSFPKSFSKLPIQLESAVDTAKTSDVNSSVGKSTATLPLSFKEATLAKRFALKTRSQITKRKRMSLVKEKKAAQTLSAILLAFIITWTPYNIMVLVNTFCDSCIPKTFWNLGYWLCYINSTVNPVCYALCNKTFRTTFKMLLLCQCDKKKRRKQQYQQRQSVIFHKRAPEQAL

[9] = target: T7, Muscarinic acetylcholine receptor M5 (Homo sapiens) (UniProt P08912); test: Antagonist activity at human muscarinic M5 receptor expressed in CHO cells assessed as inhibition of carbachol-induced Eu-GTP binding; type: cell-based; how it was run: as §2
T7 sequence (whole entry): T2 sequence (P08912 whole entry)

[10] = target: T8, Muscarinic acetylcholine receptor M4 (Homo sapiens) (UniProt P08173); test: Antagonist activity at human muscarinic M4 receptor expressed in CHO cells assessed as inhibition of carbachol-induced Eu-GTP binding; type: cell-based; how it was run: as §2
T8 sequence (whole entry): T1 sequence (P08173 whole entry)

[11] = target: T8, Muscarinic acetylcholine receptor M4 (Homo sapiens); test: Antagonist activity at human muscarinic M4 receptor expressed in CHO cells assessed as inhibition of basal Eu-GTP binding; type: cell-based
[12] = target: T6, Muscarinic acetylcholine receptor M3; test: Antagonist activity at human muscarinic M3 receptor expressed in CHO cells assessed as inhibition of carbachol-induced Eu-GTP binding; type: cell-based; how it was run: as §2
Target sequence in this assay (P20309 whole entry, looked up): as the sequence (P20309 whole entry) above

[13] = target: T9, Muscarinic acetylcholine receptor M1 (Homo sapiens, UniProt P11229); test: Displacement of [3H]N-methylscopolamine from human muscarinic M1 receptor expressed in CHO-K1 cells; type: cell-based
T9 sequence (P11229 whole entry): T4 sequence (whole entry)

[14] = target: T7, Muscarinic acetylcholine receptor M5 (Homo sapiens); test: Antagonist activity at human muscarinic M5 receptor expressed in CHO cells assessed as inhibition of basal Eu-GTP binding; type: cell-based
[15] = target: T4, Muscarinic acetylcholine receptor M1 (Homo sapiens); test: Antagonist activity at human muscarinic M1 receptor expressed in CHO cells assessed as inhibition of carbachol-induced Eu-GTP binding; type: cell-based; how it was run: as §2
[16] = target: T6, Muscarinic acetylcholine receptor M3; test: Antagonist activity at human muscarinic M3 receptor expressed in CHO cells assessed as inhibition of basal Eu-GTP binding; type: cell-based
Target sequence in this assay (P20309 whole entry, looked up): as the sequence (P20309 whole entry) above

[17] = target: T8, Muscarinic acetylcholine receptor M4 (Homo sapiens); test: Antagonist activity at human muscarinic M4 receptor expressed in CHO cells assessed as inhibition of forskolin-stimulated cAMP accumulation in absence of carbachol at 01 nM to 1 uM; type: functional, cell-based

Ki [1] [µM]	Ki [2] [µM]	Ki [3] [µM]	Activity [4]	EC50 [5] [µM]	IC50 [5] [µM]	pKb [6]	Activity [7]	Ki [8] [µM]	pKb [9]	pKb [10]	Activity [11]	pKb [12]	Ki [13] [µM]	Activity [14]	pKb [15]	Activity [16]	Activity [17]	Compound
0.912	1.29	2.82	–	–	–	–	–	–	–	–	–	–	–	–	–	–	–	OC(CCCN1CCCCC1)(c1ccccc1)c1ccccc1 [DIPHENIDOL HYDROCHLORIDE]
0.0126	0.589	0.363	inactive	0.067	0.067	6.1	inactive	0.372	6.02	7.83	inactive	6.25	0.603	inactive	6.04	inactive	–	C[N+]1(CCCC(O)(c2ccccc2)c2ccccc2)CCC(C2CC[N+](C)(CCCC(O)(c3ccccc3)c3ccccc3)CC2)CC1 (centres undefined)
2.69	25.7	4.37	–	–	–	–	–	3.63	–	–	–	–	8.32	–	–	–	–	C[N+]1(C)CCC(C2CC[N+](C)(CCCC(O)(c3ccccc3)c3ccccc3)CC2)CC1 (centres undefined)
100	123	457	–	–	–	–	–	70.8	–	–	–	–	363	–	–	–	–	OC(CCCN1CCN(c2ccccc2)CC1)(c1ccccc1)c1ccccc1
4.79	9.55	23.4	–	–	–	–	–	4.07	–	–	–	–	2.95	–	–	–	–	C[N+]1(C)CCN(CCCC(O)(c2ccccc2)c2ccccc2)CC1
0.288	0.708	0.275	–	–	–	–	–	0.275	–	–	–	–	0.2	–	–	–	–	C[N+]1(CCCC(O)(c2ccccc2)c2ccccc2)CCCCC1
1.23	1.55	2.29	–	–	–	–	–	5.5	–	–	–	–	7.08	–	–	–	–	C[N+]1(CCCC(O)(c2ccccc2)c2ccccc2)CCN(CCCC(O)(c2ccccc2)c2ccccc2)CC1
11.2	7.59	12	–	–	–	–	–	12.3	–	–	–	–	7.24	–	–	–	–	C[N+](C)(CCCC(O)(c1ccccc1)c1ccccc1)CCC[N+](C)(C)CCCC(O)(c1ccccc1)c1ccccc1
22.4	23.4	178	–	–	–	–	–	87.1	–	–	–	–	851	–	–	–	–	OC(CCCN1CCN(CCCC(O)(c2ccccc2)c2ccccc2)CC1)(c1ccccc1)c1ccccc1
11.2	18.2	47.9	–	–	–	–	–	43.7	–	–	–	–	26.3	–	–	–	–	C[N+](C)(CCCC(O)(c1ccccc1)c1ccccc1)CC[N+](C)(C)CCCC(O)(c1ccccc1)c1ccccc1
22.9	6.92	25.7	–	–	–	–	–	7.59	–	–	–	–	17.4	–	–	–	–	C[N+]1(CCCC(O)(c2ccccc2)c2ccccc2)CCN(c2ccccc2)CC1
0.00646	1.82	1.1	inactive	0.054	> 1	5.55	inactive	0.724	5.84	7.9	inactive	5.63	2.29	inactive	5.74	inactive	inactive	CCOC(=O)c1c(C)[nH]c2ccc3c(c12)CN1CCc2cc(OC)ccc2C1O3 (centres undefined)
1.17	2.88	3.98	–	–	–	–	–	5.25	–	–	–	–	5.75	–	–	–	–	CN1CCC(C2CCN(CCCC(O)(c3ccccc3)c3ccccc3)CC2)CC1
0.617	0.832	5.5	–	–	–	–	–	1.74	–	–	–	–	1.35	–	–	–	–	CN(CCCN(C)CCCC(O)(c1ccccc1)c1ccccc1)CCCC(O)(c1ccccc1)c1ccccc1
1.17	1.41	7.24	–	–	–	–	–	0.661	–	–	–	–	0.603	–	–	–	–	OC(CCCN1CCNCC1)(c1ccccc1)c1ccccc1
162	229	214	–	–	–	–	–	380	–	–	–	–	245	–	–	–	–	CN(CCCC(O)(c1ccccc1)c1ccccc1)CCN(C)CCCC(O)(c1ccccc1)c1ccccc1
9.77	13.5	35.5	–	–	–	–	–	7.41	–	–	–	–	7.76	–	–	–	–	CN1CCN(CCCC(O)(c2ccccc2)c2ccccc2)CC1
0.0741	0.776	0.871	inactive	0.138	–	5.82	inactive	0.724	6.4	7.21	inactive	6.14	0.794	inactive	5.92	inactive	–	OC(CCCN1CCC(C2CCN(CCCC(O)(c3ccccc3)c3ccccc3)CC2)CC1)(c1ccccc1)c1ccccc1
